# Data from publication PMC5667346 (Theranostics, 2017).
# Ends that are not written are not given here.
# Legend:
# [1] = Pharmacokinetic analysis, terminal elimination half-life after i.v. injection; format: in vivo; conditions: male ICR mice, i.v. 500 μg/kg
# DLS assay = format: physicochemical; conditions: 2 mg/mL in 10 mM PBS, 20°C
# [2] = system: bacterial colony count in CLP-induced septic mice; assay: Bacterial count in peritoneal fluid and blood of CLP-operated mice; format: in vivo, mouse; conditions: 500 μg/kg i.v. 12 h after CLP, count at 24 h after CLP, n=10
# Summary of the method: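 Polymicrobial sepsis was induced by cecal ligation and puncture (CLP). Mice received the test compound at 500 μg/kg i.v. 12 h after CLP, with untreated CLP mice as comparators. Bacterial loads in peritoneal fluid and blood were determined by counting colonies, with n = 10 per group. Data are mean ± SD from three independent experiments on different days, analysed by Mann-Whitney U test versus CLP only.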
substance,measurement,setting,value
"PEG5K-KSLW: KSLW mono-PEGylated at the N-terminal amine with monomethoxy PEG-ALD, MW 5,000 Da ({mPEG 5 kDa}-KKVVFWVKFK)",In vivo half-life relative to that of KSLW,[1],> 10 fold
same,"Percentage polydispersity (%Pd), DLS",DLS assay,23.3%
same,Average hydrodynamic diameter (DLS),"DLS assay; filtered 0.22 μm, three repeats with 10 subruns",4.2 nm
same,Decrease of bacterial colony count in the blood,[2],90%
same,Decrease of bacterial colony count in the peritoneal fluid,[2],70%
